Experimental data: ChEMBL document CHEMBL2407047, “Molecular design, synthesis and biological evaluation of 1,4-dihydro-4-oxoquinoline ribonucleosides as TcGAPDH inhibitors with trypanocidal activity” (Bioorg Med Chem Lett, 2013)

Tests used:
[1] = compound: Cc1ccc2c(c1)c(=O)c(C(=O)O)cn2[C@@H]1O[C@H](CO)[C@@H](O)[C@H]1O; assay: (§1) Competitive inhibition of Trypanosoma cruzi glycosomal GAPDH assessed as increase in NAD+ Km by ITC method
In short: (§2)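 Enzyme assays were run by isothermal titration calorimetry (ITC), probing the GAPDH NAD+ cosubstrate site and the active site. Affinity is reported as apparent Ki. Mode of inhibition was judged from how NAD+ and G3P KM and Vmax respond. Kinetic models were compared by second-order Akaike's information criterion.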

[2] = compound: Cc1ccc2c(=O)c(C(=O)O)cn([C@@H]3O[C@H](CO)[C@@H](O)[C@H]3O)c2c1; assay: as §1; in short: as §2
[3] = compound: COc1ccc2c(c1)c(=O)c(C(=O)O)cn2[C@@H]1O[C@H](CO)[C@@H](O)[C@H]1O; assay: as §1; in short: as §2
[4] = compound: O=C(O)c1cn([C@@H]2O[C@H](CO)[C@@H](O)[C@H]2O)c2ccc(Cl)cc2c1=O; assay: as §1; in short: as §2
[5] = compound: COc1ccc2c(=O)c(C(=O)O)cn([C@@H]3O[C@H](CO)[C@@H](O)[C@H]3O)c2c1; assay: as §1; in short: as §2
[6] = compound: O=C(O)c1cn([C@@H]2O[C@H](CO)[C@@H](O)[C@H]2O)c2cc(Br)ccc2c1=O; assay: as §1; in short: as §2
[7] = compound: O=C(O)c1cn([C@@H]2O[C@H](CO)[C@@H](O)[C@H]2O)c2ccc(Br)cc2c1=O; assay: as §1; in short: as §2

B1: Glyceraldehyde-3-phosphate dehydrogenase, glycosomal (Trypanosoma cruzi), P22513 (protein)
chain: MPIKVGINGFGRIGRMVFQALCEDGLLGTEIDVVAVVDMNTDAEYFAYQMRYDTVHGKFKYEVTTTKSSPSVAKDDTLVVNGHRILCVKAQRNPADLPWGKLGVEYVIESTGLFTAKAAAEGHLRGGARKVVISAPASGGAKTLVMGVNHHEYNPSEHHVVSNASCTTNCLAPIVHVLVKEGFGVQTGLMTTIHSYTATQKTVDGVSVKDWRGGRAAAVNIIPSTTGAAKAVGMVIPSTQGKLTGMSFRVPTPDVSVVDLTFTAARDTSIQEIDAALKRASKTYMKGILGYTDEELVSADFINDNRSSIYDSKATLQNNLPKERRFFKIVSWYDNEWGYSHRVVDLVRHMASKDRSARL
B1 was tested, and the Km [1] was 48.5 µM, the Km [2] was 46.9 µM and the Km [3] was 47 µM. It also gave a Km [4] of 63.4 µM, a Km [5] of 67.7 µM and a Km [6] of 50 µM. The Km [7] was 62.6 µM.
